High-throughput results from PubChem.
The entries come from a sample that favours hits as a whole.
CHOP inh: inhibitors of CHOP promoter induction, primary screen, cell-based, unfolded protein response, luciferase reporter. CHO-K1 CHOP-promoter luciferase, tunicamycin-induced, 15-18 h. inhibition, % at 10 µM. actives 3.8% (n = 220,000). AID 2732, 2010;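 active = compounds that reduced the stress-induced luciferase reporter signal by more than about 70% of percent inhibition, limit read from the data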;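 note: 0% = tunicamycin plus vehicle and 100% = wells without tunicamycin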
XBP1 UPR activ: activators of adaptive XBP1 UPR arm, primary screen, cell-based, CHO-XBP1 luciferase reporter, luminescence, uHTS. activation, % at 20 µM. IRE1-XBP1 UPR activation; percent of tunicamycin response, DMSO as zero. actives 0.33% (n = 330,000);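 active = versus positive control, 20 µM dose yields 30% or more activation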;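 note: 100% = tunicamycin at 10 µg/mL and 0% = DMSO only wells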
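Material: CHO cell line with stable XBP1 luciferase reporter; buffer or medium: F12 medium containing 10% fetal bovine serum; compound: single point, 20 µM final compound, 1% DMSO; incubation: 6 h treatment, 37 °C; measured by: glow luminescence from Steady-Glo reagent; evaluation: activation, % of tunicamycin; control set: tunicamycin high, DMSO low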
T cruzi inh: inhibitors of intracellular T. cruzi growth, primary screen, luminescence, NIH3T3 host cells; actives 1.4% (n = 300,000); inhibition, % (no concentration beside the values); T. cruzi beta-gal in NIH3T3, 90 h;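 active = mean inhibition across valid replicates above about 55%, limit read from the data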;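 note: signal also drops with host cell toxicity which is not excluded here; 0% = plate median of DMSO wells and 100% = zero luminescence signal; higher percent means less beta-gal luminescence so fewer parasites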
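Test system: β-gal T. cruzi (Tulahuen C4) inside NIH/3T3 cells / Quantity: 5,000 cells/well / Measured by: luminescence from GalScreen with 0.05% NP40, read after 60 min / Medium: DMEM plus 2% FBS / Measure: parasite load inhibition, % / Reagent: Tulahuen C4 trypomastigotes, 5000/well / Schedule: co-culture of at least 90 h after 3 h attachment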
CHOP UPR activ: activators of apoptotic CHOP UPR arm, primary screen, cell-based, CHO-CHOP luciferase reporter, luminescence, uHTS; UPR activation; percent of tunicamycin response over DMSO baseline; activation, % at 10 µM; actives 0.34% (n = 330,000);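 active = at 10 µM dose, activation of 40% or more, normalized to positive control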;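 note: 100% = tunicamycin at 10 µg/mL and 0% = DMSO alone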
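Evaluation: % reporter activation, DMSO baseline versus tunicamycin full activation; System: CHO-CHOP luciferase reporter cell line; Input: 500 cells/well; Incubation: 6 h compound treatment, 37 °C; Measured by: Steady-Glo luciferase luminescence; Dosing: one dose, 10 µM in 0.5% DMSO; Buffer or medium: F12 medium, 10% FBS; Benchmarks: positive tunicamycin 10 µg/mL, negative DMSO alone.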
L major viab: Leishmania major promastigote growth inhibition, primary screen; Leishmania major promastigotes, resazurin fluorescence viability; inhibition, % at 10 µM; actives 9% (n = 200,000); AID 1063, 2008; in the data active = inhibition above about 50%;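 note: promastigotes grown with compound for 44 hours at 28 °C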
Dynein cargo inh: inhibitors of GR-EGFP nuclear translocation, primary screen, dynein cargo transport inhibitor project, imaging, high-content, 3617.4 mouse cells; z-score, hits read low; test concentration mostly 20 µM; stimulated with dexamethasone, 1 µM; hits give low values; AID 1381, 2008; actives 0.47% (n = 220,000);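 active = plate z-score of nuclear minus cytoplasmic receptor signal below a set negative limit, without overly bright fluorescence or cell loss, cut at about -3.5 in these data, passing the limit was not always enough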;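 note: z-score of nuclear minus cytoplasmic ring GR-EGFP intensity difference per well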
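medium = tetracycline-free induction medium containing charcoal-stripped FBS | also added = 1.0 µM final dexamethasone stimulus | schedule = 48 h induction, 1 h compound, 30 min dex at 37 °C | technique = fixed, Hoechst-stained cells imaged at 10x for EGFP | measure = GR-EGFP nuclear translocation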
An asterisk follows results filed as active; · = no result shown.

SMILES | CHOP inh | XBP1 UPR activ | T cruzi inh | CHOP UPR activ | L major viab | Dynein cargo inh
O=C(O)[C@@H]1[C@@H]2C[C@@H]2CN1c1ncccc1[N+](=O)[O-] | -6 | 0 | -7 | 0 | -7 | -0.19
Clc1ccc(C2=NCCN2)cc1 | 4 | 0 | 62* | 0 | 1 | -0.022
Cc1ccc(C(=O)c2ccc(O)cc2)cc1C | 56 | 1 | · | 4 | -5 | 0.63
COc1cc(NC(=O)c2cc3ccccc3cc2O)c(OC)cc1Cl | 83* | 13 | -1 | 10 | · | 0.098
O=C(Nc1ccccc1)C1=C[C@@H](c2ccccc2)C[C@@H](OCc2ccc(CO)cc2)O1 | -16 | 1 | 16 | 1 | 30 | -0.012
O=C(NCc1ccccc1Cl)C(=O)c1cn(CC(=O)N2CCOCC2)c2ccccc12 | · | -3 | -9 | 1 | · | ·
Cc1c(N=C2SCC(=O)N2/N=C/c2ccccc2)c(=O)n(-c2ccccc2)n1C | -6 | -1 | -13 | 3 | -2 | -0.19
CCCCN(CCCC)C(=S)N/N=C/c1c(C)[nH]n(-c2ccccc2)c1=O | 49 | 3 | -21 | -4 | 96* | -0.43
O=C(NCCc1nc2ccccc2[nH]1)c1cc([N+](=O)[O-])cc([N+](=O)[O-])c1 | -4 | 0 | 53 | 0 | 98* | -1
CCc1ccc(/C=C2/C(=O)NC(=O)N2C(C)=O)cc1 | · | 1 | -11 | 6 | · | ·
Cc1ccnc(NC(=O)c2ccc([N+](=O)[O-])o2)c1 | -7 | 4 | 18 | 0 | 99* | -0.72
CC(C)Cc1nc2ccc(N)cc2[nH]1 | 18 | -2 | -19 | 5 | 4 | 0.19
Cc1ccc(S(=O)(=O)N2CCN(C(=O)Cn3nc(C)c([N+](=O)[O-])c3C)CC2)cc1 | · | -5 | · | -2 | · | ·
CCOc1cc(C)c(Cl)cc1S(=O)(=O)NCc1ccc2c(c1)OCO2 | 29 | -2 | 2 | 0 | 100* | -0.13
CCCCCCSc1ncc(C#N)c(N)n1 | 84* | 1 | -1 | 2 | 3 | 0.055
Nn1c(SCc2ccc(F)cc2)nnc1-c1ccncc1 | -5 | 4 | -35 | -1 | · | -0.58
Cc1cc2cc(CN(CCN(C)C)C(=S)NCc3ccco3)c(=O)[nH]c2cc1C | 0 | -4 | 21 | -2 | 13 | 1.4
Cc1ccc(C(=O)N(C)c2ccc(OCC(=O)N3c4ccc(C)cc4C4CN(C)CCC43)cc2)cc1 (configuration not stated) | -8 | -2 | 68* | 1 | 13 | -1.4
O=C(N/N=C/c1ccc(O)cc1O)c1ccc(CN2C(=O)c3cccc4cccc2c34)cc1 | 60 | -2 | 54 | -2 | 100* | -0.63
CCOP(=O)(OCC)c1nc(-c2cccc3ccccc23)oc1NCCc1ccc(OC)cc1 | 60 | -3 | 34 | 3 | 97* | -0.48
COc1ccc(-c2nn(-c3ccccc3)cc2/C=N/NC(=O)c2cccc(S(=O)(=O)Nc3ccccc3Cl)c2)cc1 | 2 | 1 | -22 | 4 | 81* | -0.77
CCn1c(NCc2ccccc2Cl)nc2ccccc21 | 19 | 8 | -9 | 2 | 51* | -0.072
CC1CCN(C(=O)C2CCN(C(=O)c3cc4sccc4n3Cc3ccc(F)cc3)CC2)CC1 | 71* | -3 | 24 | -1 | 67* | 1.3
COCc1cc(CN2CCCC(C(=O)c3cccc(C(F)(F)F)c3)C2)ccc1OC (configuration not stated) | 25 | -3 | 66* | 0 | 92* | 2
O=C(CNC(=O)c1ccccc1F)N/N=C/c1cc(Br)ccc1OCc1ccccc1 | 15 | -1 | 18 | -1 | 8 | 0.069
SMILES | CHOP inh | XBP1 UPR activ | T cruzi inh | CHOP UPR activ | L major viab | Dynein cargo inh
Cc1ccc(N2C(=O)C(O)(C(F)(F)F)C3=C2CC(C)(C)CC3=O)cc1 (configuration not stated) | 15 | -1 | -7 | 0 | -3 | -0.024
O=C1CC(NS(=O)(=O)c2ccc([N+](=O)[O-])cc2)CN1c1cccc(F)c1 (configuration not stated) | · | 2 | 65* | 1 | · | ·
COc1ccccc1CNC(=O)Cn1cc([N+](=O)[O-])ccc1=O | · | -3 | 1 | 0 | · | ·
COc1ccc(CN(C)C(c2ccccc2)c2nnnn2-c2ccccc2C)c(OC)c1C (configuration not stated) | 52 | -2 | 14 | 0 | 12 | -0.067
CN(Cc1ccccc1)C(=O)CN(c1ccc(F)cc1)S(=O)(=O)c1ccc2c(c1)OCCO2 | 33 | 0 | 14 | -2 | 95* | -0.4
CN(C(=O)CSc1nc2ccccc2o1)C1CCCCC1 | · | 2 | · | 2 | · | ·
CCOC(=O)N1CCC(N2C(=O)c3ccccc3C2Nc2cc(C(=O)OC)cc(C(=O)OC)c2)CC1 (configuration not stated) | 18 | -4 | -3 | 1 | 62* | 0.37
COc1ccc2cc3cc(C(=O)NCc4cccs4)oc3nc2c1 | 5 | 3 | 6 | 3 | 19 | -0.56
O=C(NCC1CCN(Cc2ccccc2F)CC1)Nc1cccc(Br)c1 | · | -2 | 21 | 0 | · | ·
CCCCOc1ccc(/C=C/C(=O)OCC(=O)NC(=O)NCC(C)C)cc1OCC | 72* | -3 | -6 | 1 | -4 | -0.54
CC(=O)c1ccc(NC(=S)NC(C)CCc2ccccc2)cc1 (configuration not stated) | 9 | -2 | 11 | 2 | 8 | -1.1
Cc1ccc2nc(-c3cccnc3)c(NC3CCCCC3)n2c1 | -10 | -2 | 16 | 5 | 88* | 0.6
CCc1nnc(SCC(=O)NC2CCCCC2)nc1CC | -5 | 1 | 4 | 0 | -4 | -0.62
CC(C)N1CC2=C(OC(N)=C(C#N)C2c2cccnc2)/C(=C/c2cccnc2)C1 (configuration not stated) | -19 | -1 | -6 | 2 | 8 | 0.97
CCCC(=O)N1CCN(c2ccc([N+](=O)[O-])cc2Cl)CC1 | 11 | 0 | -2 | -1 | 43 | -0.83
Clc1ccc(CNC2CCCC2)c(Cl)c1 | -2 | 2 | -10 | 0 | 94* | -0.032
